pIC50: −log10 of the molar value. Active and inactive are the calls of the source. The rule behind the calls is not given here.
How the values were obtained:
HCT-116 [1] = assay: Induction of apoptosis in human HCT116 cells assessed as late apoptotic cells at 30 uM after 48 hrs by annexin V-FITC/propidium iodide staining-based flow cytometric analysis in presence of NAC (reference value: 7.2%); assay type: functional
HCT-116 [2] = assay: Induction of apoptosis in human HCT116 cells assessed as decrease in Bcl2 expression at 7.5 to 30 uM after 48 hrs by Western blot analysis; assay type: functional, cell-based
In short: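 HCT116 cells exposed 48 h; Western blot of RIPA lysates (BCA quantification, SDS-PAGE, PVDF, overnight primary antibodies at 4 °C, HRP secondary, ECL).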

HCT-116 [3] = assay: Induction of cell cycle arrest in human HCT116 cells assessed as accumulation at S phase at 30 uM after 48 hrs by propidium iodide staining-based flow cytometric analysis in presence of RNase A (reference value: 16.2%); assay type: functional
[4] = biological target: Serine-protein kinase ATM/ATR (Homo sapiens) (UniProt Q13315+Q13535); assay: Activation of ATM/ATR in human HCT116 cells assessed as increase in Chk2 phosphorylation at Thr68 at 7.5 to 30 uM after 24 hrs by Western blot analysis; assay type: cell-based; conditions: HCT-116
In short: (§1)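 HCT116 cells exposed 24 h in complete medium; lysed in RIPA buffer (pH 8.0), protein by BCA, equal loads run on 8–13% SDS-PAGE, PVDF transfer, blocked in 5% BSA/TBST, primary antibodies overnight at 4 °C, HRP secondaries 2 h RT, ECL detection; β-actin as loading control.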

Mus musculus [5] = assay: Upregulation of p27 in human HCT116 cells xenografted in nude mouse at 5 to 10 mg/kg, ip administered 3 times per week measured on day 41 by H and E staining-based phase contrast microscopic analysis; assay type: functional, organism-based; conditions: HCT-116
In short: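 Tumors excised from the xenograft study (ip 5 or 10 mg/kg three times weekly, day 41) were formalin-fixed and paraffin-embedded. Sections were probed with antibody, detected by LSAB/HRP, counterstained with H&E and photographed under an inverted phase-contrast microscope.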

A549 = assay: Antiproliferative activity against human A549 cells after 24 to 72 hrs by SRB assay; assay type: functional, cell-based
In short: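 Cells grown in 96-well plates (RPMI 1640; MRC-5 in MEM, 10% FBS, antibiotics) with compound […]; fixed in 10% TCA 30 min at 4 °C, stained 0.4% SRB in 1% acetic acid 1 h, dye dissolved in 10 mM Tris pH 10.0, A515 read; viability as % of solvent control, IC50 by nonlinear regression; mean of three independent experiments.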

[6] = Downregulation of ATR expression in human HCT116 cells at 30 uM after 1 hr by Western blot analysis; assay type: functional, cell-based; conditions: HCT-116, TDE = time-dependent effect
In short: (§2)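 HCT116 cells exposed for 1 h in complete medium; RIPA lysates quantified by BCA, equal protein separated on 8–13% SDS-PAGE, transferred to PVDF, probed with primary antibodies overnight at 4 °C and HRP secondaries, chemiluminescence read-out.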

[7] = Upregulation of ATR expression in human HCT116 cells up to 24 hrs at 1 hr by Western blot analysis; assay type: functional, cell-based; conditions: HCT-116
[8] = Antiproliferative activity against p53-expressing human HCT116 cells assessed as cell viability after 72 hrs by SRB assay; assay type: functional, cell-based; conditions: HCT-116, 72 h
In short: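 p53 wild-type and p53-null HCT116 cells in 96-well plates treated 72 h; SRB assay (TCA fix, SRB stain, Tris pH 10.0 solubilisation, A515); viability vs solvent control, IC50 by nonlinear regression.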

[9] = biological target: Cyclin-dependent kinase inhibitor 1B/S-phase kinase-associated protein 2 (Homo sapiens) (UniProt Q13309+P46527); assay: Inhibition of Skp2/p27 protein interaction in human HCT116 cells after 24 hrs by immunoprecipitation assay; assay type: cell-based; conditions: HCT-116
Sequence of Cyclin-dependent kinase inhibitor 1B/S-phase kinase-associated protein 2 (Homo sapiens) (P46527 whole entry, looked up): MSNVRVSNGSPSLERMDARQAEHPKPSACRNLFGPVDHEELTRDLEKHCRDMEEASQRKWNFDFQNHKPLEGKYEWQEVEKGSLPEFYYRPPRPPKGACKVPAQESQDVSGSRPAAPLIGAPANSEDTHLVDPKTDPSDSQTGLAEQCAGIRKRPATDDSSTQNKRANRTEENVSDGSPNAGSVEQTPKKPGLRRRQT
Sequence of Cyclin-dependent kinase inhibitor 1B/S-phase kinase-associated protein 2 (Homo sapiens) (Q13309 whole entry, looked up): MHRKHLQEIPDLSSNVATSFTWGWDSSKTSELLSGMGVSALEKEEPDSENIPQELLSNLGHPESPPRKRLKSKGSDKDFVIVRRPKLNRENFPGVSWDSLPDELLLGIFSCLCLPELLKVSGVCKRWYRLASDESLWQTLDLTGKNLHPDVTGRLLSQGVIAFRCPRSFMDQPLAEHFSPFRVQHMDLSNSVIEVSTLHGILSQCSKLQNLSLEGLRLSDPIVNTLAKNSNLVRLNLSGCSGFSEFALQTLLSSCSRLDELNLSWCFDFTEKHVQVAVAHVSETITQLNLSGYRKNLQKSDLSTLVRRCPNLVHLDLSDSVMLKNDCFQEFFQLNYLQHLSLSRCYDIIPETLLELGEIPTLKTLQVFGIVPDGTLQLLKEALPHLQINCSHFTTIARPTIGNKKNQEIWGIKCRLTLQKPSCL
In short: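 Protein measured by Bradford. Equal protein incubated with Protein G sepharose and the capture antibody (anti-p53, anti-Cul-1 or anti-Skp2) overnight at 4 °C. Bead eluates boiled in Laemmli/2-mercaptoethanol and analysed by Western blot.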

HCT-116 [10] = assay: Induction of cell cycle arrest in human HCT116 cells assessed as accumulation at S phase at 15 uM after 48 hrs by propidium iodide staining-based flow cytometric analysis in presence of RNase A (reference value: 16.2%); assay type: functional
HCT-116 [11] = assay: Induction of morphological change in human HCT116 cells assessed as loss of contact with surface of culture dish at 30 uM after 24 to 48 hrs by phase contrast microscopic analysis; assay type: functional, cell-based
In short: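 HCT116 cells incubated with compound for 24 h, then viewed and photographed under phase-contrast microscopy; also examined at 48 h.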

[12] = Downregulation of ATM expression in human HCT116 cells at 30 uM after 1 hr by Western blot analysis; assay type: functional, cell-based; conditions: HCT-116, TDE = time-dependent effect; in short: as §2
HCT-116 [13] = assay: Induction of cell cycle arrest in human HCT116 cells assessed as accumulation at sub-G1 phase after 24 hrs by propidium iodide staining-based flow cytometric analysis in presence of RNase; assay type: functional
HCT-116 [14] = assay: Induction of cell cycle arrest in human HCT116 cells assessed as accumulation at G2/M phase at 30 uM after 48 hrs by propidium iodide staining-based flow cytometric analysis in presence of RNase A (reference value: 19.7%); assay type: functional
[15] = Downregulation of CDK2 expression in human HCT116 cells at 7.5 to 30 uM after 24 hrs by Western blot analysis; assay type: functional, cell-based; conditions: HCT-116; in short: as §1
HCT-116 [16] = assay: Induction of cell cycle arrest in human HCT116 cells assessed as accumulation at S phase at 7.5 uM after 24 hrs by propidium iodide staining-based flow cytometric analysis in presence of RNase A (reference value: 13.4%); assay type: functional
[17] = Upregulation of phosphorylated ATR expression in human HCT116 cells at 1 hr by Western blot analysis; assay type: functional, cell-based; conditions: HCT-116
Mus musculus [18] = assay: Downregulation of Ki-67 in human HCT116 cells xenografted in nude mouse at 5 to 10 mg/kg, ip administered 3 times per week measured on day 41 by […]; assay type: functional, organism-based; conditions: HCT-116
In short: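 Formalin-fixed, paraffin-embedded xenograft sections (mice dosed ip three times weekly) probed with antibodies, detected by LSAB/HRP, counterstained with H&E, imaged by inverted phase-contrast microscopy.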

[19] = Upregulation of MDM2 expression in p53-null human HCT116 cells at 7.5 to 30 uM after 24 hrs by Western blot analysis; assay type: functional, cell-based; conditions: HCT-116
[20] = Downregulation of phosphorylated ATR expression in human HCT116 cells at 30 uM after 1 hr by Western blot analysis; assay type: functional, cell-based; conditions: HCT-116, TDE = time-dependent effect; in short: as §2
[21] = biological target: Tumour suppressor p53/oncoprotein Mdm2 (Homo sapiens) (UniProt P04637+Q00987); assay: Inhibition of MDM2/P53 protein interaction in human HCT116 cells assessed as stabilization of p53 at 7.5 to 30 uM after 24 hrs by western blot analysis; assay type: cell-based; conditions: HCT-116
Sequence of Tumour suppressor p53/oncoprotein Mdm2 (Homo sapiens) (P04637 whole entry, looked up): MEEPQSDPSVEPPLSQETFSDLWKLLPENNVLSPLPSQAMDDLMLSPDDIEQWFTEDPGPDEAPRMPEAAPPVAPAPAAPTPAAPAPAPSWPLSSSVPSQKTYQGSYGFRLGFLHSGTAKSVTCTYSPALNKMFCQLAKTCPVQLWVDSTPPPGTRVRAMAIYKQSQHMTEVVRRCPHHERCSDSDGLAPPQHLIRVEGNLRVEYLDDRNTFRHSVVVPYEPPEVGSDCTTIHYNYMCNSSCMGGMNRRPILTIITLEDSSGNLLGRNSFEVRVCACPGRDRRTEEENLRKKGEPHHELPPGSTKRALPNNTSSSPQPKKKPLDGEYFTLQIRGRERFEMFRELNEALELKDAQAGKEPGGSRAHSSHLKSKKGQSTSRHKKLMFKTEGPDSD
Sequence of Tumour suppressor p53/oncoprotein Mdm2 (Homo sapiens) (Q00987 whole entry, looked up): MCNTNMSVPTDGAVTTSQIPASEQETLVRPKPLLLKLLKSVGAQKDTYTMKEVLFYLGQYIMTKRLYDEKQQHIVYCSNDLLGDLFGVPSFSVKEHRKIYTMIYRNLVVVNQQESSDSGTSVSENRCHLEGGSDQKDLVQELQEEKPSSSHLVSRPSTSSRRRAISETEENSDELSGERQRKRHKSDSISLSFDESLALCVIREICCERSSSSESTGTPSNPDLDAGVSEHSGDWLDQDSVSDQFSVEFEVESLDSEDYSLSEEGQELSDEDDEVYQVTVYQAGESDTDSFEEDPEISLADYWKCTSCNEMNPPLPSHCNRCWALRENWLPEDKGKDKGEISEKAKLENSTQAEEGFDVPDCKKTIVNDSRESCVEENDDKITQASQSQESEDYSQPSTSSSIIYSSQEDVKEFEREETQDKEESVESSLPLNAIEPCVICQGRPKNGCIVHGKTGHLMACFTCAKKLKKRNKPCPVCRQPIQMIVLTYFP

HCT-116 [22] = assay: Induction of apoptosis in human HCT116 cells assessed as dead cells at 7.5 uM after 48 hrs by annexin V-FITC/propidium iodide staining-based flow cytometric analysis (reference value: 2%); assay type: functional
HCT-116 [23] = assay: Reduction in histone H3 Lys9 acetylation in human HCT116 cells at 7.5 to 30 uM after 24 hrs by Western blot analysis; assay type: functional, cell-based
HCT-116 [24] = assay: Induction of apoptosis in human HCT116 cells assessed as cleaved caspase 3 level at 30 uM up to 24 hrs by Western blot analysis in presence of NAC; assay type: functional, cell-based

O=C/C=C/c1ccc2c(c1)O[C@@H](CO)[C@H](c1ccc(O)c(O)c1)O2 [AMERICANIN A]
Activity (HCT-116 [1]): 18.9% | Activity (HCT-116 [2]): Active | Activity (HCT-116 [3]): 8.4% | Activity [4]: Dose-dependent effect | Activity (Mus musculus [5]): Active | pIC50 (A549): 4.41 | Activity [6]: tde | Activity [7]: Dose-dependent effect | pIC50 [8]: 5.08 | inhibition [9]: inactive | Activity (HCT-116 [10]): 8.2% | Activity (HCT-116 [11]): Active | Activity [12]: tde | Activity (HCT-116 [13]): Dose-dependent effect | Activity (HCT-116 [14]): 19% | Activity [15]: Active | Activity (HCT-116 [16]): 15.6% | Activity [17]: Dose-dependent effect | Activity (Mus musculus [18]): Active | Activity [19]: Active | Activity [20]: tde | inhibition [21]: Active | Activity (HCT-116 [22]): 2% | Activity (HCT-116 [23]): Active | Activity (HCT-116 [24]): inactive
